Test results published in ChEMBL document CHEMBL5303300, “EUbOPEN Chemogenomics Library - Multiplex” (2023).
Where “and” joins values, the source holds several entries; their conditions need not be identical. Equal values may be shown once.

Test system: U2OS
Experiment: Multiplex assay against U2OS
Assay type: toxicity, cell-based
Conditions: human, number of replicates 2
Outline: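 Values for tubulin, mitochondrial-mass and membrane-permeability phenotypes are per cents of cells with healthy nuclei. These cells were identified by CellPathfinder machine-learning gating of live cells that had been stained at seeding with Hoechst33342, BioTracker Green Microtubule Cytoskeleton Dye, MitoTracker Red and Annexin V Alexa Fluor 680 and imaged on a CQ1 microscope at 37°C and 5% CO2 after compound addition. The gating first set Hoechst high-intensity objects apart from normal cells, then split normal cells into healthy, pyknosed or fragmented nuclei, and pyknosed cells into mitotic or apoptotic.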

[1] = 12 h, 1 µM, compound concentration 1 uM
[2] = 12 h, 10 µM, compound concentration 10 uM
[3] = 24 h, 1 µM, compound concentration 1 uM
[4] = 24 h, 10 µM, compound concentration 10 uM
[5] = 48 h, 1 µM, compound concentration 1 uM
[6] = 48 h, 10 µM, compound concentration 10 uM

CC1(C)C(=O)N([C@H]2CCc3c(O)cccc32)c2nc(Nc3cccc(CN4CCCC4)c3)ncc21
Population Apoptotic (%) [1]: 50% and 79%
Population Healthy Nuclei (%) [1]: 25% and 70%
Population Hoechst High Intensity Objects (%) [1]: 0%
Population Membrane Permeable-Phenotype (%) [1]: 0% and 6%
Population Mitochondria Different-Phenotype (%) [1]: 0% and 17%
Population Mitotic Cells (%) [1]: 50% and 20%
Population Normal (%) [1]: 100%
Population Pyknosed Nuclei (%) [1]: 22%
Population Tubulin-Different-Phenotype (%) [1]: 55% and 51%
Population Apoptotic (%) [2]: 90% and 88%
Population Healthy Nuclei (%) [2]: 28% and 42%
Population Hoechst High Intensity Objects (%) [2]: 0% and 2%
Population Membrane Permeable-Phenotype (%) [2]: 62% and 26%
Population Mitochondria Different-Phenotype (%) [2]: 50% and 59%
Population Mitotic Cells (%) [2]: 9% and 11%
Population Normal (%) [2]: 100% and 97%
Population Pyknosed Nuclei (%) [2]: 39% and 49%
Population Tubulin-Different-Phenotype (%) [2]: 62% and 73%
Population Apoptotic (%) [3]: 80% and 81%
Population Healthy Nuclei (%) [3]: 25% and 59%
Population Hoechst High Intensity Objects (%) [3]: 0%
Population Membrane Permeable-Phenotype (%) [3]: 0% and 6%
Population Mitochondria Different-Phenotype (%) [3]: 0% and 16%
Population Mitotic Cells (%) [3]: 20% and 18%
Population Normal (%) [3]: 100%
Population Pyknosed Nuclei (%) [3]: 31% and 29%
Population Tubulin-Different-Phenotype (%) [3]: 62% and 42%
Population Apoptotic (%) [4]: 90% and 92%
Population Healthy Nuclei (%) [4]: 31% and 20%
Population Hoechst High Intensity Objects (%) [4]: 0% and 2%
Population Membrane Permeable-Phenotype (%) [4]: 44% and 36%
Population Mitochondria Different-Phenotype (%) [4]: 66% and 72%
Population Mitotic Cells (%) [4]: 9% and 8%
Population Normal (%) [4]: 100% and 97%
Population Pyknosed Nuclei (%) [4]: 37% and 71%
Population Tubulin-Different-Phenotype (%) [4]: 55% and 83%
Population Apoptotic (%) [5]: 91% and 94%
Population Hoechst High Intensity Objects (%) [5]: 3% and 1%
Population Membrane Permeable-Phenotype (%) [5]: 50% and 21%
Population Mitochondria Different-Phenotype (%) [5]: 0% and 22%
Population Mitotic Cells (%) [5]: 8% and 5%
Population Normal (%) [5]: 96% and 98%
Population Pyknosed Nuclei (%) [5]: 37% and 47%
Population Tubulin-Different-Phenotype (%) [5]: 50% and 51%
Population Apoptotic (%) [6]: 97% and 81%
Population Healthy Nuclei (%) [6]: 12% and 15%
Population Hoechst High Intensity Objects (%) [6]: 1% and 2%
Population Membrane Permeable-Phenotype (%) [6]: 77% and 50%
Population Mitochondria Different-Phenotype (%) [6]: 77% and 50%
Population Normal (%) [6]: 98% and 97%
Population Pyknosed Nuclei (%) [6]: 81% and 28%
Population Tubulin-Different-Phenotype (%) [6]: 81% and 83%

COc1nc2ccc([C@@](O)(c3ccc(Cl)cc3)c3cncn3C)cc2c(Cl)c1Cc1ccc(-n2cccn2)cc1 [JNJ-53721590]
Population Healthy Nuclei (%) [1]: 56% and 85%
Population Hoechst High Intensity Objects (%) [1]: 0%
Population Membrane Permeable-Phenotype (%) [1]: 5% and 1%
Population Mitochondria Different-Phenotype (%) [1]: 0% and 20%
Population Normal (%) [1]: 100%
Population Pyknosed Nuclei (%) [1]: 16% and 10%
Population Tubulin-Different-Phenotype (%) [1]: 23% and 37%
Population Apoptotic (%) [2]: 74% and 57%
Population Fragmented Nuclei (%) [2]: 2% and 12%
Population Healthy Nuclei (%) [2]: 82% and 74%
Population Hoechst High Intensity Objects (%) [2]: 0%
Population Membrane Permeable-Phenotype (%) [2]: 29% and 21%
Population Mitochondria Different-Phenotype (%) [2]: 28% and 56%
Population Mitotic Cells (%) [2]: 25% and 42%
Population Normal (%) [2]: 99% and 100%
Population Pyknosed Nuclei (%) [2]: 14% and 12%
Population Tubulin-Different-Phenotype (%) [2]: 89% and 97%
Population Apoptotic (%) [3]: 50% and 62%
Population Fragmented Nuclei (%) [3]: 20% and 0%
Population Healthy Nuclei (%) [3]: 45% and 85%
Population Hoechst High Intensity Objects (%) [3]: 0%
Population Membrane Permeable-Phenotype (%) [3]: 0% and 1%
Population Mitochondria Different-Phenotype (%) [3]: 6% and 17%
Population Mitotic Cells (%) [3]: 50% and 37%
Population Normal (%) [3]: 100% and 99%
Population Pyknosed Nuclei (%) [3]: 34% and 13%
Population Tubulin-Different-Phenotype (%) [3]: 25% and 42%
Population Apoptotic (%) [4]: 79% and 36%
Population Fragmented Nuclei (%) [4]: 3% and 12%
Population Healthy Nuclei (%) [4]: 78% and 64%
Population Hoechst High Intensity Objects (%) [4]: 0%
Population Membrane Permeable-Phenotype (%) [4]: 34% and 35%
Population Mitochondria Different-Phenotype (%) [4]: 43% and 54%
Population Normal (%) [4]: 99% and 100%
Population Pyknosed Nuclei (%) [4]: 18% and 22%
Population Tubulin-Different-Phenotype (%) [4]: 93%
Population Apoptotic (%) [5]: 70% and 81%
Population Healthy Nuclei (%) [5]: 86% and 54%
Population Hoechst High Intensity Objects (%) [5]: 0%
Population Mitochondria Different-Phenotype (%) [5]: 9% and 13%
Population Mitotic Cells (%) [5]: 29% and 18%
Population Normal (%) [5]: 99% and 100%
Population Pyknosed Nuclei (%) [5]: 10% and 26%
Population Apoptotic (%) [6]: 64% and 85%
Population Healthy Nuclei (%) [6]: 47% and 65%
Population Hoechst High Intensity Objects (%) [6]: 0%
Population Membrane Permeable-Phenotype (%) [6]: 57% and 47%
Population Mitochondria Different-Phenotype (%) [6]: 48% and 34%
Population Mitotic Cells (%) [6]: 35% and 14%
Population Normal (%) [6]: 100% and 99%
Population Pyknosed Nuclei (%) [6]: 24% and 26%
Population Tubulin-Different-Phenotype (%) [6]: 96% and 90%

CCN1CCN(Cc2ccc(C(=O)Nc3ccc(C)c(Oc4ccc5c(c4)CC(=O)N5)c3)cc2C(F)(F)F)CC1.Cl.Cl
Population Apoptotic (%) [1]: 50%
Population Healthy Nuclei (%) [1]: 82% and 64%
Population Hoechst High Intensity Objects (%) [1]: 0% and 3%
Population Membrane Permeable-Phenotype (%) [1]: 0%
Population Mitochondria Different-Phenotype (%) [1]: 4% and 0%
Population Mitotic Cells (%) [1]: 50%
Population Normal (%) [1]: 100% and 96%
Population Pyknosed Nuclei (%) [1]: 12% and 19%
Population Tubulin-Different-Phenotype (%) [1]: 60% and 40%
Population Apoptotic (%) [2]: 42% and 45%
Population Fragmented Nuclei (%) [2]: 15% and 8%
Population Healthy Nuclei (%) [2]: 57% and 69%
Population Hoechst High Intensity Objects (%) [2]: 1% and 0%
Population Membrane Permeable-Phenotype (%) [2]: 33% and 14%
Population Mitochondria Different-Phenotype (%) [2]: 46%
Population Mitotic Cells (%) [2]: 57% and 54%
Population Normal (%) [2]: 98% and 100%
Population Pyknosed Nuclei (%) [2]: 26% and 22%
Population Tubulin-Different-Phenotype (%) [2]: 83% and 81%
Population Apoptotic (%) [3]: 66% and 63%
Population Fragmented Nuclei (%) [3]: 5% and 2%
Population Healthy Nuclei (%) [3]: 71% and 81%
Population Hoechst High Intensity Objects (%) [3]: 2% and 0%
Population Membrane Permeable-Phenotype (%) [3]: 0%
Population Mitochondria Different-Phenotype (%) [3]: 7% and 3%
Population Mitotic Cells (%) [3]: 33% and 36%
Population Normal (%) [3]: 97% and 100%
Population Pyknosed Nuclei (%) [3]: 23% and 15%
Population Tubulin-Different-Phenotype (%) [3]: 51% and 64%
Population Apoptotic (%) [4]: 65% and 64%
Population Fragmented Nuclei (%) [4]: 12% and 8%
Population Healthy Nuclei (%) [4]: 54% and 64%
Population Hoechst High Intensity Objects (%) [4]: 0%
Population Membrane Permeable-Phenotype (%) [4]: 29% and 26%
Population Mitochondria Different-Phenotype (%) [4]: 76% and 74%
Population Mitotic Cells (%) [4]: 35%
Population Normal (%) [4]: 100%
Population Pyknosed Nuclei (%) [4]: 32% and 27%
Population Tubulin-Different-Phenotype (%) [4]: 61% and 86%
Population Apoptotic (%) [5]: 78% and 66%
Population Fragmented Nuclei (%) [5]: 4% and 1%
Population Healthy Nuclei (%) [5]: 72% and 85%
Population Hoechst High Intensity Objects (%) [5]: 1% and 0%
Population Membrane Permeable-Phenotype (%) [5]: 4% and 1%
Population Mitochondria Different-Phenotype (%) [5]: 2% and 1%
Population Mitotic Cells (%) [5]: 21% and 33%
Population Normal (%) [5]: 98% and 99%
Population Pyknosed Nuclei (%) [5]: 22% and 13%
Population Tubulin-Different-Phenotype (%) [5]: 59% and 70%
Population Apoptotic (%) [6]: 83% and 80%
Population Fragmented Nuclei (%) [6]: 9% and 10%
Population Healthy Nuclei (%) [6]: 29% and 49%
Population Hoechst High Intensity Objects (%) [6]: 1% and 0%
Population Membrane Permeable-Phenotype (%) [6]: 66% and 31%
Population Mitochondria Different-Phenotype (%) [6]: 60% and 81%
Population Mitotic Cells (%) [6]: 16% and 19%
Population Normal (%) [6]: 98% and 99%
Population Pyknosed Nuclei (%) [6]: 60% and 40%
Population Tubulin-Different-Phenotype (%) [6]: 80% and 81%
